RAM inhibit – blocks the yeast RAM network | S. cerevisiae dse1pr::URA3 reporter, 5-FOA growth OD615, 2 d; analog-sensitive cbk1-as2 kinase mutant strain | inhibition, % at 50 µM | 190,000 compounds, 1.8% hits;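 active = inhibition above a set limit, 3 SD over mean compound inhibition, cut at about 8.4% in these data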;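 note: 0% = DMSO-only wells with no growth and 100% = 10 µM 1-NA-PP1 full growth; inhibition rescues growth on 5-FOA so higher OD means more RAM inhibition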
NPY Y1 blocker – NPY-Y1 (human) receptor antagonism; 200,000 compounds, 1% hits; inhibition, % at 3.6 µM; HEK293-CNG Y1 cells, membrane potential fluorescence; NPY at EC95, then isoproterenol; AID 1040;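 active = inhibition above the campaign mean inhibition of all tested compounds plus 3 SD, cut at about 20% in these data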;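 note: 0% = DMSO wells given NPY plus isoproterenol and 100% = isoproterenol alone without NPY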
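System: HEK293 cells with Y1 receptor plus CNG channel / Probe or stimulus: NPY 25 nM then isoproterenol 1 µM plus Ro 20-1724 25 µM / Compound: one concentration, 3.6 µM, in 0.4% DMSO / Schedule: compound incubation 1 h at room temperature, readout 45 min post-stimulation / Measured by: membrane potential fluorescence / Read-out: % inhibition of NPY effect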
WT yeast gro inh – growth inhibition of WT yeast, mitochondrial fusion screen; mitochondrial fusion phenotypic screen, WT strain; inhibition, % at 10 µM; 190,000 compounds, 2.1% hits; in the data active = inhibition above about 58%; tested in S. cerevisiae
NPY1 pot ag – potentiates or activates human NPY-Y1 receptor | NPY-Y1 expressing cells, potentiator/agonist activation | activation, % at 3.6 µM | P25929 | 220,000 compounds, 0.37% hits | AID 1304; in the data active = activation above about 33%, passing the limit was not always enough;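 note: cells stimulated with NPY at EC10 then isoproterenol at EC100; 0% = low agonist plus stimulus and 100% = saturating agonist plus stimulus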
NPY-Y2 antag – blocks the human neuropeptide Y Y2 receptor; AID 793; inhibition, % at 2.7 µM; 140,000 compounds, 0.99% hits; P49146; NPY-Y2 expressing cells, antagonist mode; in the data active = inhibition above about 17%;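 note: 0% = vehicle with agonist challenge and 100% = reference antagonist with challenge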
Target sequence (P49146 whole entry, looked up): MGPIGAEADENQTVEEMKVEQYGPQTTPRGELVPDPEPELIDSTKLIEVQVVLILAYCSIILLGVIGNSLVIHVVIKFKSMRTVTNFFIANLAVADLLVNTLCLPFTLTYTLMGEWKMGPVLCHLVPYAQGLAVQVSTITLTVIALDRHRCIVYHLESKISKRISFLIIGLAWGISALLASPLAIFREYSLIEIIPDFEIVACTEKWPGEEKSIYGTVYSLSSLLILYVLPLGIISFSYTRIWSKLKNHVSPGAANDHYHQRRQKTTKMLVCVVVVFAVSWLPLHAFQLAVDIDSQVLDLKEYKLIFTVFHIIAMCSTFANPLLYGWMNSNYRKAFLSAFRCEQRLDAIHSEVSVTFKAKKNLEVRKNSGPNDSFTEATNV
NPY2 pot ag – human NPY-Y2 potentiation or agonism, primary screen; P49146; cells expressing NPY-Y2, potentiator/agonist read-out; activation, % at 3.6 µM; 220,000 compounds, 0.45% hits; AID 1359; in the data active = activation above about 27%;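 note: cells stimulated with NPY near EC25 plus isoproterenol at EC100; 0% = vehicle plus submaximal agonist and 100% = vehicle plus saturating agonist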
NPY-Y1 antag ct – antagonizes human NPY-Y1, counter-screen to NPY-Y2 antagonists. shares compounds with NPY-Y2 antag. cell-based NPY-Y1 antagonism counterscreen. inhibition, % at 3.6 µM. 710 compounds, 19% hits. AID 1256; in the data active = inhibition above about 20%;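 note: cells challenged with NPY then isoproterenol with cAMP sensed through a CNG channel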
NPY-Y2 ant conf – human NPY-Y2 antagonism, confirmation; HEK293 NPY-Y2 CNG channel, membrane potential fluorescence; 710 compounds, 32% hits; inhibition, % at 2.8 µM; shares compounds with NPY-Y2 antag;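 active = mean inhibition of triplicate wells above the hit cutoff set in the primary screen, cut at about 17% in these data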;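 note: 0% = DMSO with NPY challenge and 100% = BIIE0246 high control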
The depositor's hits bear a star; · = no result given; + = active, no number. Most compounds without a hit are left out; they make up all but 4.9% or so of the library.

SMILES | RAM inhibit | NPY Y1 blocker | WT yeast gro inh | NPY1 pot ag | NPY-Y2 antag | NPY2 pot ag | NPY-Y1 antag ct | NPY-Y2 ant conf
CCOc1ccc(-n2c(SCc3nc(-c4cccs4)no3)nnc2-c2ccncc2)cc1 | 1 | 18 | -2 | -52 | 18* | -2 | 17 | 14
Cc1cc(C(F)(F)F)nc(SCC(=O)c2cccc([N+](=O)[O-])c2)n1 | -1 | 0 | · | -5 | 19* | 5 | 3 | 5
O=C(c1ccccn1)N(Cc1ccco1)C1(C(=O)NC2CCCCC2)CCCCC1 | 1 | 19 | 0 | 2 | 32* | 1 | 11 | 6
COC(=O)c1ccc(N2CCN(S(=O)(=O)c3ccc(C)cc3)CC2)c([N+](=O)[O-])c1 | 2 | -1 | 16 | -21 | -2 | -8 | · | ·
Cc1cc(C)c2sc(N(CCCN(C)C)C(=O)CN3C(=O)c4ccccc4C3=O)nc2c1 | -1 | 9 | 38 | -8 | · | 10 | · | ·
Cc1nc(SCC(=O)N2CCc3ccccc32)n[nH]1 | 2 | 2 | 4 | -1 | 3 | -8 | · | ·
COc1ccc(C2Nc3ccccc3C(=O)N2Cc2ccco2)cc1COc1ccccc1F (configuration not stated) | 3 | 19 | -10 | -12 | 25* | -13 | 6 | 11
CN(C)S(=O)(=O)c1ccc(C(=O)Nc2nnc(-c3cccs3)o2)cc1 | 2 | 6 | 5 | -18 | · | 2 | · | ·
CCCCCC(=O)NC(=S)Nc1ccc(Br)cc1C | 5 | 1 | 3 | 13 | 20* | -1 | 10 | 19*
COc1ccc(-c2nc(C#N)c(NC(C)c3ccccc3)o2)cc1OC (configuration not stated) | 5 | 14 | 2 | 4 | 21* | -17 | 17 | 34*
Nn1c(SC/C=C/c2ccccc2)nnc1-c1ccco1 | 3 | 1 | 9 | -5 | 2 | -2 | · | ·
O=C(COc1ccccc1)Nc1nnc(-c2ccccc2)o1 | 2 | 3 | 27 | -8 | 3 | -5 | · | ·
COC(=O)c1ccc(OC)c(CSc2nnc(COc3ccc(Cl)cc3)o2)c1 | 9.7* | 9 | 50 | -31 | 27* | -4 | 25* | 19*
CSC1=N/C(=C\c2ccc(F)cc2)C(=O)S1 | 2 | -2 | 12 | -5 | -2 | 9 | · | ·
CC(C)n1c(O)c(/C=C2\C=Nc3ccccc32)sc1=Nc1ccccc1 | 6 | 2 | 5 | 6 | 2 | 10 | · | ·
CC(=O)N1CCCc2cc(S(=O)(=O)N(C)CCC#N)ccc21 | 0 | 4 | · | 3 | 1 | 4 | · | ·
Cn1cc(-c2nnnn2-c2ccc(Cl)cc2)c(C(F)(F)F)n1 | -1 | 1 | 11 | -4 | -1 | 2 | · | ·
CCc1nc2ccccc2c(C(=O)OCc2nnc(-c3ccccc3)o2)c1C | 4 | 13 | -1 | -57 | 18* | -20 | 26* | 25*
CCOc1ccc2[nH]c(=O)c(C(c3nnnn3Cc3ccco3)N3CCCC(C)C3)cc2c1 (configuration not stated) | 0 | 12 | -1 | -15 | 18* | 8 | 5 | 4
CC(=O)Nc1ccc(S(=O)(=O)NCCSCc2cccc(Cl)c2)cc1 | 2 | -9 | -24 | 11 | 5 | 7 | · | ·
CC(/C=N/NC(=O)c1cc(-c2ccccc2)nc2ccccc12)=C\c1ccco1 | 5 | -1 | 13 | -34 | 5 | -12 | · | ·
Cc1ccc(OCCCCN(C)Cc2ccccc2)c(Br)c1 | 1 | 11 | 58 | -41 | 18* | -16 | 13 | 18*
COc1ccc(OCC(=O)Nc2cccc3cccnc23)cc1 | 2 | 12 | -1 | -10 | 48* | -4 | 11 | 24*
Cc1cc2ncn(C(=O)c3c(-c4ccccc4)noc3C)c2cc1C | 0 | 8 | 8 | -5 | 20* | -2 | 9 | 9
Cc1cccc(-c2cc(C(=O)Nc3ccc4c(c3)OCCO4)c3ccccc3n2)c1 | 4 | 3 | -3 | -76 | 26* | -34 | 26* | 43*
SMILES | RAM inhibit | NPY Y1 blocker | WT yeast gro inh | NPY1 pot ag | NPY-Y2 antag | NPY2 pot ag | NPY-Y1 antag ct | NPY-Y2 ant conf
O=C(Nc1ccc2c(c1)OCO2)c1cccs1 | 0 | 2 | 18 | -1 | 0 | -5 | · | ·
OC(CCN1CCCCC1)(c1ccccc1)C1CCCCC1 (configuration not stated) | 1 | 13 | 4 | -34 | 20* | 1 | 6 | 12
Clc1ccccc1CSc1nnc(/C=C/c2ccccc2)o1 | 7 | 11 | 35 | -19 | 20* | -10 | 20 | 21*
Cc1ccc(CNCc2cccnc2)cc1 | 2 | -3 | -20 | 4 | 1 | -5 | · | ·
Cc1ccccc1NC(=O)c1cccc2nc3ccccc3nc12 | 8 | -6 | 16 | 20 | 19* | 6 | -2 | -4
CCC(C)(C)n1nnnc1C(c1ccc2ncccc2c1)N1CCCC(C)C1 (configuration not stated) | 1 | 19 | 2 | -11 | 18* | -1 | 11 | 10
Cc1cc(C)c2c(=O)[nH]c(SCC(=O)Nc3ccccc3)nc2n1 | 4 | -1 | 8 | -7 | 19* | -8 | 1 | 5
COc1ccccc1NC(=O)c1ccc(COc2ccc3c(c2)CCC3)cc1 | 8 | 4 | -18 | -8 | 22* | 3 | 4 | 16
COc1ccc(-c2cc(C(=O)Nc3c(Cl)cc(Cl)cc3Cl)c3ccccc3n2)cc1OC | 2 | 10 | 6 | -20 | 79* | -25 | 152* | 195*
Cc1nc(-c2ccccn2)nc(SCC(=O)N2CCOCC2)c1Cl | · | · | · | -7 | · | -11 | · | ·
Cc1nc2c3ccccc3nc(SCC(=O)c3ccc(Cl)cc3)n2n1 | 3 | 13 | 13 | 5 | 27* | -5 | 21* | 15
Cc1cccc2cc(CN(Cc3cccs3)S(=O)(=O)c3ccc4c(c3)OCCO4)c(=O)[nH]c12 | 4 | 6 | 6 | 6 | -1 | 5 | · | ·

From PubChem
